# Tests used:
# B16F10 cells = experiment: cellular internalization in B16F10 cells; format: cell-based, mouse; settings: n = 3
# Huh-7 cells = experiment: cellular uptake in Huh-7 cells; format: cell-based, human; settings: n = 3
# Summary of the method: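 Huh-7 cells were seeded at 1×10^5 per well in DMEM/10% FBS. Radiolabeled tracer (740 KBq/1 mL medium) was added, with incubation at 37 or 4 °C for 5, 10, 20, 40, 60 and 80 min. Cells were washed three times with cold PBS and lysed in 0.5 M NaOH. Lysate radioactivity was gamma-counted.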
substance,measurement,setting,value
NODAGA-Ahx-CWRLRWHSPLKGM-OH [[^64Cu]CM-3],in vitro cellular internalization,B16F10 cells,weaker binding
same,in vitro cellular internalization,Huh-7 cells,weaker binding
